From ChEMBL document CHEMBL1154647, “Synthesis, spectral characterization and biological evaluation of phosphorylated derivatives of galanthamine” (Eur J Med Chem, 2010)
Converted amounts (≈) assume the structure as drawn.

Experiments:
Brain [1] = assay: Antioxidant activity in Wistar rat brain assessed as glutathione content; format: functional
Summary of the method: (§1)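 Wistar rat brain was homogenised 1:40 (w/v) in 0.1 M phosphate buffer, pH 7.4, with 1 mM EDTA. Total glutathione (GSH + GSSG) and reduced GSH were assayed spectrophotometrically from optical density, using net rate against a standard-curve slope and intercept, times a dilution factor. Homogenate protein was measured by the Lowry method.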

Brain [2] = assay: Antioxidant activity in Wistar rat brain assessed as catalase content; format: functional
Brain [3] = assay: Antioxidant activity in Wistar rat brain assessed as inhibition of lipid peroxidation; format: functional, tissue-based
Brain [4] = assay: Antioxidant activity in Wistar rat brain assessed as reduction in glutathione content; format: functional, tissue-based; summary of the method: as §1
[5] = Inhibition of superoxide dismutase in Wistar rat brain; format: tissue-based
Brain [6] = assay: Antioxidant activity in Wistar rat brain assessed as lipid peroxidation; format: functional, tissue-based
Staphylococcus aureus [7] = assay: Antibacterial activity against Staphylococcus aureus at 1 mg/mL after 18 hrs by disc diffusion assay; format: functional; details: read-out: IZ
Summary of the method: (§2)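 Bacteria were grown in nutrient broth at 37 °C for 18 h on a rotary shaker at 150 rpm. Compounds were dissolved in DMF. Nutrient agar plates were dried at 35–36 °C for about 30 min, and test strains were spread on the surface. Discs were applied, and plates were inverted and incubated at 37 °C. A DMF blank was run.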

Bacillus subtilis [8] = assay: Antibacterial activity against Bacillus subtilis at 1 mg/mL after 18 hrs by disc diffusion assay; format: functional; details: read-out: IZ; summary of the method: as §2
Klebsiella pneumoniae [9] = assay: Antibacterial activity against Klebsiella pneumoniae after 18 hrs; format: functional
Escherichia coli [10] = assay: Antibacterial activity against Escherichia coli after 18 hrs; format: functional
Bacillus subtilis [11] = assay: Antibacterial activity against Bacillus subtilis at 2 mg/mL after 18 hrs by disc diffusion assay; format: functional; details: read-out: IZ; summary of the method: as §2
Catalase = molecular target: T1, Catalase (Rattus norvegicus, UniProt P04762); assay: Inhibition of catalase in Wistar rat brain
T1 sequence (P04762 whole entry): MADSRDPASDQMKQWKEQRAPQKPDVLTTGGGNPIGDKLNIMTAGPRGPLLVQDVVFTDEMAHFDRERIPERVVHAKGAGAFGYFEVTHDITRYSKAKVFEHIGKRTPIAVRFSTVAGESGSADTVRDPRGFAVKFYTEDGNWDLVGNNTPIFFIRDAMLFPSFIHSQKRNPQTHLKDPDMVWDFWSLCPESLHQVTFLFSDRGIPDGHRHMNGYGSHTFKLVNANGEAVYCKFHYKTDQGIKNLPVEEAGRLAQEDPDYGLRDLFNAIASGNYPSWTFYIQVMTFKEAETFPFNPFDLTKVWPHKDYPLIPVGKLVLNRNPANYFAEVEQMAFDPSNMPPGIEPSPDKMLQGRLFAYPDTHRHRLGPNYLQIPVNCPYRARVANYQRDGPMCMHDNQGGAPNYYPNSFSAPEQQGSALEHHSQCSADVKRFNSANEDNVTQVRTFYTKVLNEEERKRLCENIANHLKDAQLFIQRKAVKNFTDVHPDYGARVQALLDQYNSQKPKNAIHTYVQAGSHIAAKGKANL

Bacillus subtilis [12] = assay: Antibacterial activity against Bacillus subtilis after 18 hrs; format: functional
Staphylococcus aureus [13] = assay: Antibacterial activity against Staphylococcus aureus at 2 mg/mL after 18 hrs by disc diffusion assay; format: functional; details: read-out: IZ; summary of the method: as §2
Brain [14] = assay: Antioxidant activity in Wistar rat brain assessed as superoxide dismutase content; format: functional
Escherichia coli [15] = assay: Antibacterial activity against Escherichia coli at 2 mg/mL after 18 hrs by disc diffusion assay; format: functional; details: read-out: IZ; summary of the method: as §2
Escherichia coli [16] = assay: Antibacterial activity against Escherichia coli at 1 mg/mL after 18 hrs by disc diffusion assay; format: functional; details: read-out: IZ; summary of the method: as §2
Staphylococcus aureus [17] = assay: Antibacterial activity against Staphylococcus aureus after 18 hrs; format: functional
Klebsiella pneumoniae [18] = assay: Antibacterial activity against Klebsiella pneumoniae at 2 mg/mL after 18 hrs by disc diffusion assay; format: functional; details: read-out: IZ; summary of the method: as §2
Klebsiella pneumoniae [19] = assay: Antibacterial activity against Klebsiella pneumoniae at 1 mg/mL after 18 hrs by disc diffusion assay; format: functional; details: read-out: IZ; summary of the method: as §2

Row | Molecule | Activity (Brain [1]) [µg/mL] | Activity (Brain [2]) [µg/mL] | EC50 (Brain [3]) [µg/mL] | EC50 (Brain [4]) [µg/mL] | EC50 [5] [µg/mL] | Activity (Brain [6]) [µg/mL] | zone of inhibition at 1000 µg/mL (Staphylococcus aureus [7]) [mm] | zone of inhibition at 1000 µg/mL (Bacillus subtilis [8]) [mm] | MIC (Klebsiella pneumoniae [9]) [µg/mL] | MIC (Escherichia coli [10]) [µg/mL] | zone of inhibition at 2000 µg/mL (Bacillus subtilis [11]) [mm] | EC50 (Catalase) [µg/mL] | MIC (Bacillus subtilis [12]) [µg/mL] | zone of inhibition at 2000 µg/mL (Staphylococcus aureus [13]) [mm] | Activity (Brain [14]) [µg/mL] | zone of inhibition at 2000 µg/mL (Escherichia coli [15]) [mm] | zone of inhibition at 1000 µg/mL (Escherichia coli [16]) [mm] | MIC (Staphylococcus aureus [17]) [µg/mL] | zone of inhibition at 2000 µg/mL (Klebsiella pneumoniae [18]) [mm] | zone of inhibition at 1000 µg/mL (Klebsiella pneumoniae [19]) [mm]
1 | O=C1O[C@H]([C@@H](O)CO)C(O)=C1O [ASCORBIC ACID] | 31.34 | 385.46 | 1.02 (≈ 5.79 µM) | 0.98 (≈ 5.56 µM) | 0.99 (≈ 5.62 µM) | 88.1 |  |  |  |  |  |  |  |  |  |  |  |  |  | 
2 | COc1ccc2c3c1O[C@H]1C[C@@H](O)C=C[C@@]31CCN(C)C2 [GALANTAMINE] | 4.69 | 283.44 | 4.93 (≈ 17.2 µM) | 4.21 (≈ 14.7 µM) | 3.84 (≈ 13.4 µM) | 70.7 | 1.39 | 1.65 | 0.62 (≈ 2.16 µM) | 0.7 (≈ 2.44 µM) | 2.25 | 5.06 (≈ 17.6 µM) | 0.18 (≈ 0.626 µM) | 2.66 | 29.37 | 2.02 | 1.47 | 1 (≈ 3.48 µM) | 2.21 | 1.83
3 | COc1ccc2c3c1O[C@H]1C[C@@H](OP(=O)(SCCO)N(CCCl)CCCl)C=C[C@@]31CCN(C)C2 (stereo partly specified) | 4.92 | 285.32 | 1.33 (≈ 2.41 µM) | 1.11 (≈ 2.01 µM) | 1.62 (≈ 2.94 µM) | 71.2 | 1.53 | 1.72 | 0.59 (≈ 1.07 µM) | 0.26 (≈ 0.471 µM) | 3.01 | 1.67 (≈ 3.03 µM) | 0.13 (≈ 0.236 µM) | 3.09 | 29.55 | 2.21 | 1.14 | 0.21 (≈ 0.381 µM) | 6.46 | 2.08
4 | VITAMIN E [listing 1 of 2 here] |  |  | 1.22 | 0.99 | 1.03 |  |  |  |  |  |  | 1.48 |  |  |  |  |  |  |  | 
5 | COc1ccc2c3c1O[C@H]1C[C@@H](OP(=O)(NCCO)Oc4ccc([N+](=O)[O-])cc4)C=C[C@@]31CCN(C)C2 (stereo partly specified) | 4.72 | 284.32 | 2.81 (≈ 5.29 µM) | 1.08 (≈ 2.03 µM) | 2.57 (≈ 4.84 µM) | 72.5 | 1.59 | 1.53 | 0.42 (≈ 0.79 µM) | 0.44 (≈ 0.828 µM) | 4.16 | 4.94 (≈ 9.29 µM) | 0.21 (≈ 0.395 µM) | 3.94 | 29.37 | 4.44 | 1.62 | 0.81 (≈ 1.52 µM) | 5.44 | 2.43
6 | COc1ccc2c3c1O[C@H]1C[C@@H](OP(=O)(OCCO)N(CCCl)CCCl)C=C[C@@]31CCN(C)C2 (stereo partly specified) | 4.67 | 291.27 | 2.87 (≈ 5.36 µM) | 2.02 (≈ 3.77 µM) | 1.98 (≈ 3.7 µM) | 68.2 | 3.03 | 1.63 | 0.57 (≈ 1.06 µM) | 0.5 (≈ 0.934 µM) | 4.89 | 2.21 (≈ 4.13 µM) | 0.28 (≈ 0.523 µM) | 5.02 | 29.02 | 3.18 | 1.57 | 0.42 (≈ 0.784 µM) | 4.76 | 1.65
7 | VITAMIN E [listing 2 of 2 here] | 43.6 | 403 |  |  |  | 82.8 |  |  |  |  |  |  |  |  | 32.3 |  |  |  |  | 
8 | COc1ccc2c3c1O[C@H]1C[C@@H](OP(=O)(Oc4ccc([N+](=O)[O-])cc4)SCCO)C=C[C@@]31CCN(C)C2 (stereo partly specified) | 4.77 | 288.58 | 2.64 (≈ 4.81 µM) | 1.49 (≈ 2.72 µM) | 1.55 (≈ 2.83 µM) | 72.8 | 2.5 | 1.81 | 0.36 (≈ 0.656 µM) | 0.34 (≈ 0.62 µM) | 3.06 | 4.25 (≈ 7.75 µM) | 0.1 (≈ 0.182 µM) | 4.91 | 29.69 | 4.38 | 3.62 | 0.29 (≈ 0.529 µM) | 5.01 | 2.36
9 | COc1ccc2c3c1O[C@H]1C[C@@H](OP(=O)(Oc4ccc([N+](=O)[O-])cc4)OP(=O)(O)O)C=C[C@@]31CCN(C)C2 (stereo partly specified) | 4.22 | 287.38 | 3.33 (≈ 5.86 µM) | 2.15 (≈ 3.78 µM) | 2.69 (≈ 4.73 µM) | 72.2 | 2.38 | 2.05 | 0.28 (≈ 0.493 µM) | 0.46 (≈ 0.809 µM) | 3.78 | 2.92 (≈ 5.14 µM) | 0.19 (≈ 0.334 µM) | 4.56 | 29.55 | 4.97 | 2.42 | 0.76 (≈ 1.34 µM) | 5.45 | 1.88
10 | COc1ccc2c3c1O[C@H]1C[C@@H](OP(=O)(NCCN)N(CCCl)CCCl)C=C[C@@]31CCN(C)C2 (stereo partly specified) | 4.84 | 285.48 | 2.88 (≈ 5.4 µM) | 2.43 (≈ 4.56 µM) | 2.77 (≈ 5.19 µM) | 72.5 | 2.35 | 1.57 | 0.33 (≈ 0.619 µM) | 0.55 (≈ 1.03 µM) | 3.9 | 2.73 (≈ 5.12 µM) | 0.12 (≈ 0.225 µM) | 3.51 | 30.29 | 4.9 | 2.33 | 0.49 (≈ 0.919 µM) | 4.8 | 2.89
11 | O=C(N[C@H](CO)[C@H](O)c1ccc([N+](=O)[O-])cc1)C(Cl)Cl [CHLORAMPHENICOL] |  |  |  |  |  |  | 2.67 | 1.02 | 0.13 (≈ 0.402 µM) | 0.25 (≈ 0.774 µM) | 2.99 |  | 0.15 (≈ 0.464 µM) | 3.08 |  | 3.27 | 2.02 | 0.2 (≈ 0.619 µM) | 4.02 | 3.62
12 | COc1ccc2c3c1O[C@H]1C[C@@H](OP(=O)(NCCN)Oc4ccc([N+](=O)[O-])cc4)C=C[C@@]31CCN(C)C2 (stereo partly specified) | 5.06 | 295.92 | 1.99 (≈ 3.75 µM) | 1.89 (≈ 3.56 µM) | 1.91 (≈ 3.6 µM) | 75.9 | 1.84 | 1.93 | 0.38 (≈ 0.716 µM) | 0.62 (≈ 1.17 µM) | 4.91 | 1.81 (≈ 3.41 µM) | 0.15 (≈ 0.283 µM) | 5.09 | 29.73 | 3.73 | 1.02 | 0.75 (≈ 1.41 µM) | 6.11 | 2.78
